Where two headings read alike, the source gives them in different places.
How the values were obtained:
NKT cells [1] = experiment: IFN-γ production by NKT cells, intracellular cytokine staining; format: cell-based, mouse; conditions: 100 ng/ml, 8h stimulation, ICS
Procedure, shortened: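 NKT-enriched thymocytes were cultured for 8h with Jα18−/− splenocytes pulsed with 100 ng/ml glycolipid, with GolgiStop for the last 4h. Cells were surface stained, fixed, permeabilised and stained with anti-IFN-γ. Readout was percent IFN-γ⁺ among α-GalCer-CD1d tetramer⁺ cells. Data representative of 4 experiments.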

Vβ7+ NKT cells = experiment: Vβ usage of NKT cells after 3 days of in vitro proliferation; format: cell-based, mouse; conditions: Vβ usage by cell division peak
Procedure, shortened: (§1)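 Jα18−/− mouse splenocytes were pulsed overnight with glycolipid plus IL-2 (100 U/ml), then spun through FCS and resuspended to remove excess lipid. Thymocytes were NKT-enriched by complement depletion of anti-HSA/anti-CD8-labelled cells, cleared of dead cells by gradient, and labelled with CFSE […] for 10 min at 37C. Cells were co-cultured at 2:1 splenocytes:thymocytes for 72h.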

NKT cells [2] = format: cell-based, mouse; conditions: 3 d culture
Procedure, shortened: as §1

mouse Vβ8.2 NKT TCR = mouse Vβ8.2 NKT TCR (Mus musculus, UniProt P11609+Z9CWY5XBV8); experiment: Surface plasmon resonance of NKT TCR binding to CD1d-AGL complexes
Chain of mouse Vβ8.2 NKT TCR (P11609 whole entry, looked up, other chains not shown): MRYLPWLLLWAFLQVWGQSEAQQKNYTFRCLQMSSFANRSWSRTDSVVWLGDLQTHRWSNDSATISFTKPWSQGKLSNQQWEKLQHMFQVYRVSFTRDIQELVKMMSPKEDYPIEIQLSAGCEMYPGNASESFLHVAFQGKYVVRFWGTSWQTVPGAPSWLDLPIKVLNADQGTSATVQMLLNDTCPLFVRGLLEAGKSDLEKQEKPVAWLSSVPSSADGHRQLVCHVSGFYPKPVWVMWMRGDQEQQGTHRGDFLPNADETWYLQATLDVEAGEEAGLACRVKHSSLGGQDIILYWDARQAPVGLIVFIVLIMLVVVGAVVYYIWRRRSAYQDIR
Procedure, shortened: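 SPR used soluble mouse NKT TCR (Vα14-Jα18; Vβ8.2) injected over streptavidin-immobilised mouse CD1d loaded with glycolipid, with a reference cell of unloaded CD1d. KD was derived from equilibrium responses. Kinetic rate constants were also fitted, with t1/2 determined from the interactions.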

NKT cells [3] = experiment: Cytokines in culture supernatant, cytometric bead array; format: cell-based, mouse; conditions: 100 ng/ml, 8h stimulation
NKT cells [4] = conditions: ICS at 2 and 6 hours after in vivo challenge, compared to α-GalCer; ref Sullivan et al 2010; cited from earlier work
[5] = Serum cytokines after in vivo treatment; conditions: 20h after in vivo treatment, compared to C20:2 and OCH

SMILES | IFN-γ producing NKT cells (NKT cells [1]) | bias toward Vβ7 proliferation (Vβ7+ NKT cells) | NKT cell proliferation (NKT cells [2]; 1 ng/ml glycolipid) | NKT cell proliferation (NKT cells [2]; 100 ng/ml glycolipid) | Th2 bias of cytokine production (NKT cells [3]) | also measured
CCCCCCCCCCCCCCCCCCCCCCCCCC(=O)N[C@@H](CO[C@H]1O[C@H](CO)C[C@H](O)[C@H]1O)[C@H](O)[C@H](O)CCCCCCCCCCCCCC [4′-deoxy-α-GalCer] | less potent inducers of IFN-γ production | showed a Vβ7 bias | – | – | – | –
CCCCC/C=C\C/C=C\CCCCCCCCCC(=O)N[C@@H](CO[C@H]1O[C@H](CO)[C@@H](O)[C@H](O)[C@H]1O)[C@H](O)[C@H](O)CCCCCCCCCCCCCC [α-GlcCer (C20:2)] | least IFN-γ production of all | showed a Vβ7 bias | barely induced NKT cell proliferation | able to induce proliferation | – | bias toward Vβ7 proliferation (Vβ7+ NKT cells; listed as α-GlcCer): progressively enriched with each division cycle
CCCCCCCCCCCCCCCCCCCCCCCCCC(=O)N[C@@H](CO[C@H]1O[C@H](CO)C[C@H](O)[C@H]1O)[C@H](O)CCCCCCCCCCCCCCC [4′,4″-deoxy-α-GalCer] | less potent inducers of IFN-γ production | showed a Vβ7 bias | – | – | – | –
CCCCCCCCCCCCCCCCCCCCCCCC(=O)N[C@@H](COC1OC(CO)C(O)C(O)C1O)[C@H](O)[C@H](O)CCCCC (stereo partly shown) [OCH, reference compound] | highest percentages of IFN-γ producing NKT cells | loss of Vβ7^+ NKT cells with each progressive division cycle | consistently weaker in comparison to the non-truncated AGLs | – | not apparent | t1/2 life of the interaction, comparison in words (mouse Vβ8.2 NKT TCR): markedly longer half life when compared to that of the 3′,4″-deoxy AGL; affinity relative to the NKT TCR-CD1d-α-GalCer interaction (mouse Vβ8.2 NKT TCR; compared with the α-GalCer positive control): approximately 20%; effect on kinetic rate constants (ka, kd) (mouse Vβ8.2 NKT TCR; compared with α-GalCer, in words): impacted negatively on the association constant; Th2 bias of NKT cell cytokine production (NKT cells [4]): fails to reveal a Th2 bias
CCCCC/C=C\C/C=C\CCCCCCCCCC(=O)N[C@@H](CO[C@H]1O[C@H](CO)[C@H](O)[C@H](O)[C@H]1O)[C@H](O)[C@H](O)CCCCCCCCCCCCCC [C20:2] | highest percentages of IFN-γ producing NKT cells | – | barely induced NKT cell proliferation | able to induce proliferation | not apparent | –
CCCCCCCCCCCCCCCCCCCCCCCCCC(=O)N[C@@H](CO[C@H]1O[C@H](CO)[C@H](O)[C@H](O)[C@H]1O)[C@H](O)[C@H](O)CCCCCCCCCCCCCC [α-GalCer, α-galactosylceramide] | highest percentages of IFN-γ producing NKT cells | – | – | – | – | Kd (mouse Vβ8.2 NKT TCR): ~59 nM; t1/2 life of the interaction (mouse Vβ8.2 NKT TCR; NKT TCR-CD1d-glycolipid interaction): approximately 20 s; serum IFN-γ response [5]: more sustained IFN-γ response at 20h

— paper PMC3064745 (Immunity, 2011)
